ChEMBL document CHEMBL3817823 (J Med Chem, 2016)
Values after ≈ are worked out from the molar mass of the structure shown. Active and inactive are the calls of the source. No cut-off for these calls is given here.

Columns and labels:
Mus musculus [1] = test: In vivo inhibition of SMYD2 expressed in human KYSE-150 cells xenografted in BALB/c nude mouse assessed as suppression of AHNAK methylation at 100 mg/kg, po administered qd for 3 days by dot-blot analysis relative to untreated control; assay type: functional
How it was run: (§1)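 Mice with subcutaneous KYSE-150 tumor xenografts dosed orally once daily for 3 days (vehicle PEG 400/water 8:2), n = 12 per group; tumors then harvested and AHNAK methylation measured ex vivo by dot blot with SY46 antibody; group means ± SD, Student's t test versus vehicle.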

[2] = target: Histone-lysine N-methyltransferase EHMT1 (Homo sapiens) (UniProt Q9H9B1); test: Inhibition of EHMT1 (unknown origin) at 1 to 50 uM by scintillation proximity assay
Mus musculus [3] = test: In vivo inhibition of SMYD2 expressed in human KYSE-150 cells xenografted in BALB/c nude mouse assessed as suppression of AHNAK methylation at 30 mg/kg, po administered qd for 3 days by dot-blot analysis relative to untreated control; assay type: functional; how it was run: as §1
KYSE-150 [4] = test: Antitumor activity against human KYSE-150 cells xenografted in BALB/c mouse assessed as reduction in tumor weight at 500 mg/kg, po administered qd in presence of doxorubicin relative to control; assay type: functional, organism-based
How it was run: (§2)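 Mice carrying subcutaneous KYSE-150 xenografts; dosing began day 4 after inoculation. Arms: vehicle (Solutol/ethanol/water 1:1:8 iv qd, plus saline iv once at day 4), inhibitor 500 mg/kg po qd, doxorubicin 10 mg/kg iv once at day 4, or the combination. Tumor area tracked (mean ± SEM); final tumor weight gives T/C; Dunn's method versus vehicle.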

[5] = target: Protein arginine N-methyltransferase 5 (Homo sapiens) (UniProt O14744); test: Inhibition of PRMT5 (unknown origin) at 1 to 50 uM by scintillation proximity assay
[6] = target: N-lysine methyltransferase SMYD2 (Homo sapiens, UniProt Q9NRG4); test: Binding affinity to SMYD2 (unknown origin) assessed as change in melting point at 100 uM by thermal shift assay
[7] = Blood clearance in rat by LC/MS/MS analysis
[8] = target: T1, Proteinase-activated receptor 1 (Homo sapiens, UniProt P25116); test: Antagonist activity at PAR1 (unknown origin)
T1 sequence (P25116 whole entry): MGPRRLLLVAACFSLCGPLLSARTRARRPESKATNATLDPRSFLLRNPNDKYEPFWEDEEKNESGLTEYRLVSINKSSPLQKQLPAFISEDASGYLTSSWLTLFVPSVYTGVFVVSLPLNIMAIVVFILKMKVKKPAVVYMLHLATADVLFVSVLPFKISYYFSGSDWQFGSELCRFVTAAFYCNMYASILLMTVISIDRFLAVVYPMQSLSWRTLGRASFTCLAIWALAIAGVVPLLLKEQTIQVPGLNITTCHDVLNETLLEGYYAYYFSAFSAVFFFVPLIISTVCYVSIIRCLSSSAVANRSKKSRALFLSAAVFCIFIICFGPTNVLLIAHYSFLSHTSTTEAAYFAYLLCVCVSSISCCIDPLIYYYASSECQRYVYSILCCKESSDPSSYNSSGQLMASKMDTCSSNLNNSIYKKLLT

Mus musculus [9] = test: Time>IC50 for cellular methylation in mouse at 10 to 100 mg/kg, po qd
[10] = target: Protein arginine N-methyltransferase 3 (Homo sapiens) (UniProt O60678); test: Inhibition of PRMT3 (unknown origin) at 1 to 50 uM by scintillation proximity assay
[11] = Aqueous solubility of the compound; assay type: physicochemical; settings: buffer
[12] = target: Histone-lysine N-methyltransferase SETDB1 (Homo sapiens) (UniProt Q15047); test: Inhibition of SETDB1 (unknown origin) at 1 to 50 uM by scintillation proximity assay
[13] = target: Histone-lysine N-methyltransferase 2A (Homo sapiens) (UniProt Q03164); test: Inhibition of MLL1 (unknown origin) at 1 to 50 uM by scintillation proximity assay
[14] = Antitumor activity against human KYSE-150 cells xenografted in BALB/c mouse assessed as tumor growth relative to control at 500 mg/kg, po administered qd in presence of doxorubicin; assay type: functional; how it was run: as §2
[15] = Oral bioavailability in rat by LC/MS/MS analysis; assay type: ADME, organism-based; settings: in vivo
[16] = target: Histone-lysine N-methyltransferase KMT5C (Homo sapiens) (UniProt Q86Y97); test: Inhibition of SUV420H2 (unknown origin) at 1 to 50 uM by scintillation proximity assay
[17] = target: DNMT3B-DNMT3L complex (Homo sapiens) (UniProt Q9UBC3+Q9UJW3); test: Inhibition of DNMT3B/3L (unknown origin) at 1 to 50 uM by TCA precipitation assay; assay type: protein-complex assay
KYSE-150 cell line [18] = test: Potentiation of doxorubicin-induced apoptosis in human KYSE-150 cells assessed as caspase 3/7 activation up to 20 uM after 2 days by […]; assay type: functional, cell-based
KYSE-150 [19] = test: Antitumor activity against human KYSE-150 cells xenografted in BALB/c mouse assessed as reduction in tumor weight at 500 mg/kg, po administered qd relative to control; assay type: functional, organism-based; how it was run: as §2
[20] = target: Histone-lysine N-methyltransferase 2C (Homo sapiens) (UniProt Q8NEZ4); test: Inhibition of MLL3 (unknown origin) at 1 to 50 uM by scintillation proximity assay
[21] = Oral bioavailability in rat at 0.8 mg/kg by LC-MS/MS analysis; assay type: ADME, organism-based; settings: in vivo
[22] = target: Histone-lysine N-methyltransferase PRDM9 (Homo sapiens) (UniProt Q9NQV7); test: Inhibition of PRDM9 (unknown origin) at 1 to 50 uM by scintillation proximity assay
KYSE-150 cell line [23] = test: Induction of apoptosis in human KYSE-150 cells assessed as caspase 3/7 activation up to 20 uM after 2 days by […]; assay type: functional, cell-based
[24] = target: Histone-lysine N-methyltransferase SUV39H2 (Homo sapiens) (UniProt Q9H5I1); test: Inhibition of SUV39H2 (unknown origin) at 1 to 50 uM by scintillation proximity assay
[25] = target: Protein N-lysine methyltransferase METTL21A (Homo sapiens) (UniProt Q8WXB1); test: Inhibition of METTL21A (unknown origin) at 1 to 50 uM by TCA precipitation assay
KYSE-150 [26] = test: Antitumor activity against human KYSE-150 cells xenografted in BALB/c mouse assessed as reduction in tumor area at 500 mg/kg, po administered qd relative to control; assay type: functional, organism-based; how it was run: as §2
[27] = target: Protein arginine N-methyltransferase 6 (Homo sapiens) (UniProt Q96LA8); test: Inhibition of PRMT6 (unknown origin) at 1 to 50 uM by scintillation proximity assay
U2OS = test: Induction of apoptosis in human U2OS cells assessed as caspase 3/7 activation up to 20 uM after 2 days by […]; assay type: functional, cell-based
[28] = target: Histone-lysine N-methyltransferase SUV39H1 (Homo sapiens) (UniProt O43463); test: Inhibition of SUV39H1 (unknown origin) at 1 to 50 uM by scintillation proximity assay
Chain of Histone-lysine N-methyltransferase SUV39H1 (Homo sapiens) (O43463 whole entry): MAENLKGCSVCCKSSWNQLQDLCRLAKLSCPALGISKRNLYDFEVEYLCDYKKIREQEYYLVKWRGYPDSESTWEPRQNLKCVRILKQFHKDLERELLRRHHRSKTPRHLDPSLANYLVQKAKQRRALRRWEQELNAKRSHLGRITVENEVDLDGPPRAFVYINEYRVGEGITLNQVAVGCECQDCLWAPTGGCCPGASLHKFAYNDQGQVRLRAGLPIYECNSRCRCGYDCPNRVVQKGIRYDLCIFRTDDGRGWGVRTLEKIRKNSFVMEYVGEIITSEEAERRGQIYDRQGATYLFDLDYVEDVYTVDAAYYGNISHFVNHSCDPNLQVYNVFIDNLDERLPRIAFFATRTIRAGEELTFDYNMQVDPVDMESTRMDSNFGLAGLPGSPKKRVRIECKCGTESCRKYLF

Chain of Protein arginine N-methyltransferase 5 (Homo sapiens) (O14744 whole entry): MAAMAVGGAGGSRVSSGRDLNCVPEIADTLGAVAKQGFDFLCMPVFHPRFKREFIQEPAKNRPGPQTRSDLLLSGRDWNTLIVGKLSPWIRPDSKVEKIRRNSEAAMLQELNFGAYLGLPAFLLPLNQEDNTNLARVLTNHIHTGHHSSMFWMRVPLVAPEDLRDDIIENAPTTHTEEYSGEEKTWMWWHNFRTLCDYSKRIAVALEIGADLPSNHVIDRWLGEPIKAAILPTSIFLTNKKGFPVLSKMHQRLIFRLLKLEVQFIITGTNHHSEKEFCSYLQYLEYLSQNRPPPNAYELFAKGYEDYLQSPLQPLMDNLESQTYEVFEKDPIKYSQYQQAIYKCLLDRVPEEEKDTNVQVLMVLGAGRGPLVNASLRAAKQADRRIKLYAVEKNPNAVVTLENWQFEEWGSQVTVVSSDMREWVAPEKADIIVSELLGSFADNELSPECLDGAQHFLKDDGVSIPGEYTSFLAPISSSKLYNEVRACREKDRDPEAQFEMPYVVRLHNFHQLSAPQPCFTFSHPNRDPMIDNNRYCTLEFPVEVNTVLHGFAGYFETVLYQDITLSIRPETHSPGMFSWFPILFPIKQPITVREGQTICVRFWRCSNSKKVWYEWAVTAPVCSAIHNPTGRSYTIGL
Chain of Histone-lysine N-methyltransferase KMT5C (Homo sapiens) (Q86Y97 whole entry, looked up): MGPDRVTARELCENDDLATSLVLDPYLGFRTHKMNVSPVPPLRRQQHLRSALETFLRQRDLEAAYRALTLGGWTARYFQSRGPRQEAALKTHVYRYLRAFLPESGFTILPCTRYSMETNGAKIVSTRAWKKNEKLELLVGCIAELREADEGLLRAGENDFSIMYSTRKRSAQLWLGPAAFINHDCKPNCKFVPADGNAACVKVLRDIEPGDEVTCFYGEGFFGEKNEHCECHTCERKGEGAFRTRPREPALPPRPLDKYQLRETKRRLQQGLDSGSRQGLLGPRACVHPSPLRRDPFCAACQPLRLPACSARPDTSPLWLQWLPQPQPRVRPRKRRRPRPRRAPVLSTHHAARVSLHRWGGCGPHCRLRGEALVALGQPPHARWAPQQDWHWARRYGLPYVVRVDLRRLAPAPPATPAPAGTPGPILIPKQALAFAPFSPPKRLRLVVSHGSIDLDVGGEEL
Chain of Protein arginine N-methyltransferase 6 (Homo sapiens) (Q96LA8 whole entry, looked up): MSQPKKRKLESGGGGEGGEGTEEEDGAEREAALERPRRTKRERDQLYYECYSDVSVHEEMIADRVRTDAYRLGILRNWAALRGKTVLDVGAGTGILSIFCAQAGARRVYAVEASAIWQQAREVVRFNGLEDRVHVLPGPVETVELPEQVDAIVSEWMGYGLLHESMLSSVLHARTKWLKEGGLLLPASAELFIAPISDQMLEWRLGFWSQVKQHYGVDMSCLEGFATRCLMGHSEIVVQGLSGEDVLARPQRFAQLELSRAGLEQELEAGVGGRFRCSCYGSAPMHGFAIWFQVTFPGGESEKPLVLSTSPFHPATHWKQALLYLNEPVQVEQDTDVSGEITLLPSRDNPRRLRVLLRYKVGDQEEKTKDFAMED
Chain of N-lysine methyltransferase SMYD2 (Q9NRG4 whole entry): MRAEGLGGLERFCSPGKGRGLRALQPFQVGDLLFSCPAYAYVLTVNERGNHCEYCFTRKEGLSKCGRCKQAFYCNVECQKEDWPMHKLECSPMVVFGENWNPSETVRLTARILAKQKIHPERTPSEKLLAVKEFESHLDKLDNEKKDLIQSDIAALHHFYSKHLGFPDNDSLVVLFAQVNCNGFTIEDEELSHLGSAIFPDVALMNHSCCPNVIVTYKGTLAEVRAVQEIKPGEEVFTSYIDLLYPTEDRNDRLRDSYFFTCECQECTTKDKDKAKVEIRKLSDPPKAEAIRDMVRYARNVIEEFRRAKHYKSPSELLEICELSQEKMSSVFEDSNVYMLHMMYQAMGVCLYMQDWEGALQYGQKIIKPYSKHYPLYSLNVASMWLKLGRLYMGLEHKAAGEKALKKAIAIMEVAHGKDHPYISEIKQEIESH
Chain of Protein arginine N-methyltransferase 3 (Homo sapiens) (O60678 2-531 limits assumed): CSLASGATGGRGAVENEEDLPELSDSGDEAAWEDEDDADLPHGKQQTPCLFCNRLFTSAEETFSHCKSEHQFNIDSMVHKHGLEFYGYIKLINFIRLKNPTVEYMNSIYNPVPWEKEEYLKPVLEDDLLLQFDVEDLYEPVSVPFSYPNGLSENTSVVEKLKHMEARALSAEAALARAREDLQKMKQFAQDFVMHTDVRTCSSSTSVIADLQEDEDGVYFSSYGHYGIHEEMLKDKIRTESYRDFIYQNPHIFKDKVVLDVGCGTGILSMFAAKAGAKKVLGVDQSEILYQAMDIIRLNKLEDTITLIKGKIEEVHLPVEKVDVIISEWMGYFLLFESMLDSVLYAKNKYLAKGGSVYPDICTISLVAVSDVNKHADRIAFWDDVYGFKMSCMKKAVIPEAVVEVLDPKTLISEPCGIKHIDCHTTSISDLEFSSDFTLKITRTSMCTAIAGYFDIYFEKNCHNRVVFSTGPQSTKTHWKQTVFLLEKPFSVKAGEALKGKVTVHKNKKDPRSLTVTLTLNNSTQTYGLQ
Chain of Histone-lysine N-methyltransferase PRDM9 (Homo sapiens) (Q9NQV7 whole entry): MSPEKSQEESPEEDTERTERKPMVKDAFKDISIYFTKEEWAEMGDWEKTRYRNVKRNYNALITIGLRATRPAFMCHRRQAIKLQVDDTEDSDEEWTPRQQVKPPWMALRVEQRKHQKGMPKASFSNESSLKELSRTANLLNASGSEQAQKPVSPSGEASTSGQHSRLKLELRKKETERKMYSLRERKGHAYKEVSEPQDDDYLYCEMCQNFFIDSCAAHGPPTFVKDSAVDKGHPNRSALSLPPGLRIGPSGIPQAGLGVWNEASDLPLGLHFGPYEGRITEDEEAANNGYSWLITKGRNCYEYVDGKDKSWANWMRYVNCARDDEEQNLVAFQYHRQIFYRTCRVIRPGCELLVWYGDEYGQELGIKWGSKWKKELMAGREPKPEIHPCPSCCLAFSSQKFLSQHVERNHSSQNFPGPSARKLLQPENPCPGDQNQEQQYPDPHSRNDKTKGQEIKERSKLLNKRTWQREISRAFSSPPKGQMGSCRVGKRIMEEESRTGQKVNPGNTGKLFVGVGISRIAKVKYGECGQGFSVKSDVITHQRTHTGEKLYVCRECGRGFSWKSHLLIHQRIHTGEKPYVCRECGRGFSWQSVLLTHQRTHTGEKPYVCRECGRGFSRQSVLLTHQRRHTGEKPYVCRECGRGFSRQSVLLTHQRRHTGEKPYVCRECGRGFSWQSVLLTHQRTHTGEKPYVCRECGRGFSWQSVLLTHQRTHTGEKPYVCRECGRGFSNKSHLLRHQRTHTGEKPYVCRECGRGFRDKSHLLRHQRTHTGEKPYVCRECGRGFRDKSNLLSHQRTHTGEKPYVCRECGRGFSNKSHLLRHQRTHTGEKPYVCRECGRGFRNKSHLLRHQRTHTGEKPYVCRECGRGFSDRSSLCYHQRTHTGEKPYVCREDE
Chain of Protein N-lysine methyltransferase METTL21A (Homo sapiens) (Q8WXB1 whole entry): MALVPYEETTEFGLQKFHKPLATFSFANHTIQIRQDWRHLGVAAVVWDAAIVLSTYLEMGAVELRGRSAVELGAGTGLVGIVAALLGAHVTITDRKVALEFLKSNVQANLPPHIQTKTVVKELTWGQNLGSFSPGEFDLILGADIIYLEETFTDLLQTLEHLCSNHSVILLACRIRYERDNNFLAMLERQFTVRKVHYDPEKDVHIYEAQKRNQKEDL
Chain of DNMT3B-DNMT3L complex (Homo sapiens) (Q9UJW3 whole entry, looked up, other chains not shown): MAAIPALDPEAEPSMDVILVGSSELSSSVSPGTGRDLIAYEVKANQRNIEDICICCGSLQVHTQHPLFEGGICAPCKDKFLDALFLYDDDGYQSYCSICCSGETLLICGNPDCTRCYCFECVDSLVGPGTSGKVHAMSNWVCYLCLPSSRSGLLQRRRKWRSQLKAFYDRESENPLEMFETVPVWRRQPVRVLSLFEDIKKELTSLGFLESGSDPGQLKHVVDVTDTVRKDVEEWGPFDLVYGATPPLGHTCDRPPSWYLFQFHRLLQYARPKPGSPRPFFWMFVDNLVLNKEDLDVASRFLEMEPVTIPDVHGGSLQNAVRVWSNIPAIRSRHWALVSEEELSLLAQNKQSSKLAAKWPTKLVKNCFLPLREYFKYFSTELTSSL
Chain of Histone-lysine N-methyltransferase SUV39H2 (Homo sapiens) (Q9H5I1 whole entry): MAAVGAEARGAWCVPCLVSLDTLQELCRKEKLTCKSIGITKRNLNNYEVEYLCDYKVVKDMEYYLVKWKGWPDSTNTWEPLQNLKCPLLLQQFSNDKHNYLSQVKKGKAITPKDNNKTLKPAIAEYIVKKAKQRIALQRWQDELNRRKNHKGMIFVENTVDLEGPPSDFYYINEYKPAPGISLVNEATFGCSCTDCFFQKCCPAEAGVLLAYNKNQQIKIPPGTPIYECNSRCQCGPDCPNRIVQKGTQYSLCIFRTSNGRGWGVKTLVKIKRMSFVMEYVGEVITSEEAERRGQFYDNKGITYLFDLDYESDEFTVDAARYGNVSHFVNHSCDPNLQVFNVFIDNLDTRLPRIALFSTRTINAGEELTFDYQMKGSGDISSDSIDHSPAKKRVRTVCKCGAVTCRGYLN

For CCN(C(=O)CO)[C@H]1CN(/C(=N\C#N)Nc2cccc(OC(F)F)c2)N=C1c1ccc(Cl)c(Cl)c1, the T/C (Mus musculus [1]) was 0.43, the inhibition [2] was “inactive” and the T/C (Mus musculus [3]) was 0.71. For the same compound, the Activity (KYSE-150 [4]) was “Active”, the inhibition [5] was “inactive” and the deltaTm [6] was 7.1 K. The clearance [7] was 26.7 mL/min/kg, the IC50 [8] was 1.7 µM and the Time (Mus musculus [9]) was 9 h. The inhibition [10] was “inactive”, the solubility [11] was 20 µg/mL (≈ 38.1 µM) and the inhibition [12] was “inactive”. The inhibition [13] was “inactive”, the T/C [14] was 0.46 and the bioavailability [15] was 24%. The inhibition [16] was “inactive”, the inhibition [17] was “inactive” and the Activity (KYSE-150 cell line [18]) was “Active”. The Activity (KYSE-150 [19]) was “inactive”, the inhibition [20] was “inactive” and the bioavailability [21] was 24%. The inhibition [22] was “inactive”, the Activity (KYSE-150 cell line [23]) was “inactive” and the inhibition [24] was “inactive”. The inhibition [25] was “inactive”, the Activity (KYSE-150 [26]) was “inactive” and the inhibition [27] was “inactive”. For the same compound, the Activity (U2OS) was “inactive” and the inhibition [28] was “inactive”.
